# SKKanGAS inh – SKKanGAS growth inhibition | S. pyogenes SKKanGAS, kanamycin growth, BacTiter-Glo, 6 h | inhibition, % at 7.5 µM | hit rate 1.3% among 300,000;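 active means mean replicate score, as percent of positive control median, at least 50; inconclusive means mean below 50 but one replicate at or above 50; inactive means mean and every replicate below 50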;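 further: strain carries kanamycin resistance gene driven by streptokinase promoter and grows in 40 µg/ml kanamycin; loss of luminescence reflects streptokinase promoter inhibition or plain growth inhibition; 0% = median of DMSO wells and 100% = positive control at its reference dose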
# Beta cell apopt – blocks beta cell apoptosis; INS-1E cytokine-induced death, ATP luminescence, 48 h; percent of positive-control rescue, neutral wells zero; protection from apoptosis, % (no concentration beside the values); hit rate 0.8% among 300,000;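 active means Every replicate reaches about 75%, or at least half do and their mean reaches it too, limit read from the data; inconclusive means At least half of replicates reach the limit but their mean does not; inactive means Under half of replicates reach the limit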;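 further: 0% = cytokine-treated negative control wells and 100% = positive control rescue; higher means more ATP so stronger rescue from cytokine killing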
# HIF act – HIF pathway transcriptional activation; U2OS HRE-luciferase reporter, luminescence; normalized: DMSO 0%, desferrioxamine 100%; activation, % at 7.5 µM (by protocol); hit rate 0.32% among 300,000; AID 1910;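 active means mean activation of at least 10% of the iron chelator positive control signal, with at least half of replicates also reaching 10%; inconclusive means mean and replicate majority disagree about reaching 10%; inactive means mean and most replicates under 10%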
# T cruzi repl – blocks replication of Trypanosoma cruzi; T. cruzi beta-gal in NIH3T3, luminescence, 90 h; inhibition, % (test concentration not listed); hit rate 1.4% among 300,000;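 active means mean inhibition across valid replicates above about 55%, limit read from the data; inconclusive means mean below that limit but half or more replicates reach it; inactive means mean below it, under half of replicates reach it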;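 further: signal also drops with host cell toxicity which is not excluded here; 0% = plate median of DMSO wells and 100% = zero luminescence signal; higher percent means less beta-gal luminescence so fewer parasites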
#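 System: Mouse NIH/3T3 fibroblasts infected with β-gal-expressing T. cruzi Tulahuen C4 | Quantity: NIH/3T3 cells, 5,000 per well | Reagent: 5000 reporter trypomastigotes per well | Dosing: Compound pinned at 50 nL/well, DMSO | Schedule: 3 h host attachment, then at least 90 h co-culture | Detection: GalScreen luminescence, 60 min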
# PfHsp90 set2 – reduces growth (ATP signal) of yeast expressing P. falciparum Hsp90 | inhibition, % at 9.4 µM | AID 504621 | S. cerevisiae expressing PfHsp90, BacTiter-Glo ATP, 48 h; yeast lacking PDR1 and PDR3 efflux regulators | hit rate 0.32% among 310,000;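 active means every replicate shows inhibition above about 80%, whatever the replicate mean, limit read from the data; inconclusive means mean inhibition reaches the set limit but some replicate falls short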;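 further: 0% = DMSO neutral controls and 100% = 20 µM radicicol positive controls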
# CSC inhib – cancer stem cell inhibition. cancer stem cell-like cells viability, luminescence. inhibition, % at 7.5 µM. hit rate 1.1% among 300,000; in the data active means inhibition above about 75%; inconclusive means no clear call, values can overlap the other calls; tested in HMLE shEcad cells
# Starred values were filed as active, the others as inactive; ? = inconclusive; . = not tested or not shown. In the library only some 3.6% were active in any assay of this set; here they are far more common.
SMILES,SKKanGAS inh,Beta cell apopt,HIF act,T cruzi repl,PfHsp90 set2,CSC inhib
CC(C)CN1CCC(CN2CCNC(=O)C2=O)CC1,.,.,.,.,-8,.
CCCCn1nc2cc(C(=O)NCc3ccccc3)ccc2c1OCC,-1,-1,-1,12,8,-7
CN(C)c1cc[n+](CC[n+]2ccc(N(C)C)cc2)cc1,8,-10,1,-23,-7,-10
COc1ccc(Cl)cc1NS(=O)(=O)c1cccc(C(=O)NC2CCN(Cc3ccccc3)CC2)c1,.,.,.,.,23,.
COc1ccccc1Oc1ccc(-c2cnc3ccccc3n2)cc1[N+](=O)[O-],8,7,2,-17,-23,4
COc1cc(/C=C/C(=O)CC(=O)/C=C/c2ccc(O)c(OC)c2)ccc1O,7,.,1,-24,-3,94*
Cc1ccc2cc(/C=N/Nc3nc4ccccc4[nH]3)c(Cl)nc2c1,-7,.,1,10,8,.
Cc1nn(-c2ccccc2)c(C)c1/C=N/NC(=O)c1cc(-c2ccc(Br)s2)[nH]n1,51*,31,1,5,.,76*
CCc1nc(N2CCN(C(=O)c3ccco3)CC2)c2c3c(sc2n1)CCCC3,2,-13,499*,12,-15,.
CNc1ccc(C(=O)OCC(=O)NC(=O)NC2CCCC2)cc1[N+](=O)[O-],.,6,.,.,8,7
COC(=O)c1ccc(/C=C/c2ccc3cccc(OC)c3n2)cc1,?,6,0,2,-4,3
CC(C)Cn1c(=O)c(C(=O)NCc2ccc3c(c2)OCO3)c(O)c2ccccc21,-3,2,-21,-4,32,48
O=C(COc1ccc([N+](=O)[O-])cc1)Nc1nc(-c2ccccn2)cs1,57*,.,1,61*,.,55
CC(=O)Nc1ccc(S(=O)(=O)N(Cc2ccccc2)c2ccccc2F)cc1,5,5,0,23,-10,2
O=C(CCl)Nc1ccc(-c2ccccc2)cc1,6,-24,-4,61*,12,5
Cc1[nH]n(-c2ccccc2)c(=O)c1C(C[N+](=O)[O-])c1ccc(Br)cc1 (stereo not drawn),9,.,1,-6,122*,35
Cc1cccc(N2CCN(C(=O)CCS(=O)(=O)c3ccc4c(c3)NC(=O)CO4)CC2)c1C,-7,3,0,6,31,4
Cc1ccc(CNC(=O)COC(=O)CCC(=O)c2cccs2)cc1,-7,-6,0,-13,-26,-9
O=C(NCc1cccs1)C1CC(=O)N(C2CCCC2)C1 (stereo not drawn),-3,-11,214*,0,-2,-2
O=S(=O)(c1ccc2nc(Nc3ccccc3)ccc2c1)N1CCCCC1,-4,103*,0,21,-5,50
Cc1ccc(S(=O)(=O)Nc2cccc3c2O[C@H](CN(C)Cc2ccccc2)[C@@H](C)CN([C@H](C)CO)C3=O)cc1,.,2,.,.,13,6
Cc1ccc(Sc2cc(C(=O)NCCN(C)C)c3ccccc3n2)cc1,-5,-14,-1,52,-7,3
O=C(CCN1CCN(C/C=C/c2ccccc2)CC1)Nc1ccccc1,8,-2,0,56*,12,8
CC(C)CC(=O)NC(=S)NNC(=O)c1ccc(NC(=O)C2CCCCC2)cc1,88*,30,0,-4,13,-12
COCCCn1c(=N)c(C(=O)NCc2ccc3c(c2)OCO3)cc2c(=O)n3cccc(C)c3nc21,.,.,.,.,18,.
SMILES,SKKanGAS inh,Beta cell apopt,HIF act,T cruzi repl,PfHsp90 set2,CSC inhib
O=C1C2CC=CCC2C(=O)N1c1ccc(NCCc2ccccc2)c([N+](=O)[O-])c1 (stereo not drawn),-9,-11,2,20,-13,80*
CC(C)C[C@@H](CNCC(=O)[C@H](CC(C)C)NC(=O)c1[nH]cnc1C(=O)N[C@@H](C)CN)NC(=O)c1nc[nH]c1C(=O)N[C@@H](CC(=O)O)C(=O)O,.,.,.,.,16,.
CCn1ccc(C(=O)N2CCN(c3ncccn3)CC2)n1,0,.,0,-15,11,-13
COc1cc2c(cc1NC(=O)CN(C)Cc1cccc(OC)c1OC)oc1ccccc12,0,-8,1,43,5,99*
Cc1cc(C)cc(OCC(=O)Nc2nc(-c3cccnc3)cs2)c1,-5,-2,0,8,1,-11
C/C(=N\NC(=O)c1cc2ccccc2cc1O)c1ccc(C)o1,62*,6,0,-8,13,2
CC1CCCN(S(=O)(=O)c2ccc(C(=O)Nc3nnc(-c4ccccc4Cl)o3)cc2)C1 (stereo not drawn),97*,16,0,41,-9,22
CCOc1ccccc1NC(=O)C(NCCN(C)C)c1ccccc1 (stereo not drawn),1,-6,0,21,10,-22
Cc1cccn2c(=O)c3cc(C(N)=S)c(=N)n(CCCN4CCOCC4)c3nc12,-1,10,0,24,7,-3
O=C(Nc1ncc(Cc2ccccc2Cl)s1)c1ccc(-c2cccc([N+](=O)[O-])c2)o1,14,12,0,60*,-10,45
CCOc1cc(CNc2ccc(N3CCCC3)cc2)cc(Cl)c1OC,10,9,0,49,8,-12
O=c1c2ccc([N+](=O)[O-])cc2ncn1CCOc1cccc(Br)c1,2,0,0,67*,-53,-11
Cc1nn(CC(O)CN2c3ccccc3Sc3ccccc32)c(C)c1Br (stereo not drawn),100*,-3,-1,.,.,31
CCOC(=O)c1sc(=S)n(-c2ccccc2)c1C,0,-2,19*,-18,.,-5
Cc1cc(C)c2[nH]c(=O)c(CN(Cc3ccc4c(c3)OCO4)Cc3nnnn3C3CCCC3)cc2c1,10,-15,-1,71*,4,11
c1ccc(N2CCN(CC3CCCCC3)CC2)cc1,7,139*,1,-6,-23,97*
CC(C)C(NC(=O)c1c(F)cccc1F)C(=O)N1CCN(c2ccccc2F)CC1 (stereo not drawn),-4,-9,-1,1,-7,-10
N=c1n(CCN2CCCCC2)c2ccccc2n1CC(=O)c1ccc(Cl)c(Cl)c1,-5,39,0,30,.,103*
O=C(NC(=S)N1CCN(c2nc(-c3ccccc3)cs2)CC1)c1cccnc1,79*,8,2,-11,-13,8
O=C1CC(=C(c2ccccc2)c2ccccc2)C(=O)N1CCCCN1CCN(c2cccc(Cl)c2)CC1,12,-4,0,32,2,113*
C=C1CC2(CC(c3ccccc3)OC(c3ccccc3)C2)OC1=O (stereo not drawn),.,.,.,.,12,.
Cn1nc(C(=O)OCC(=O)c2ccc(Br)cc2)c2ccccc2c1=O,.,0,.,.,-3,.
COc1cc(OC)c(NC2=CC(=O)C(=O)c3ccccc32)cc1Cl,42,120*,3,20,4,102*
CCNC(=O)COc1cccc(C(=O)NCc2ccccc2)c1,-5,-7,75*,0,24,-19

# Screening results from PubChem.
